Data set [1] deals with T1, CYP1A2 (Homo sapiens, UniProt P05177).
T1 sequence (P05177 whole entry): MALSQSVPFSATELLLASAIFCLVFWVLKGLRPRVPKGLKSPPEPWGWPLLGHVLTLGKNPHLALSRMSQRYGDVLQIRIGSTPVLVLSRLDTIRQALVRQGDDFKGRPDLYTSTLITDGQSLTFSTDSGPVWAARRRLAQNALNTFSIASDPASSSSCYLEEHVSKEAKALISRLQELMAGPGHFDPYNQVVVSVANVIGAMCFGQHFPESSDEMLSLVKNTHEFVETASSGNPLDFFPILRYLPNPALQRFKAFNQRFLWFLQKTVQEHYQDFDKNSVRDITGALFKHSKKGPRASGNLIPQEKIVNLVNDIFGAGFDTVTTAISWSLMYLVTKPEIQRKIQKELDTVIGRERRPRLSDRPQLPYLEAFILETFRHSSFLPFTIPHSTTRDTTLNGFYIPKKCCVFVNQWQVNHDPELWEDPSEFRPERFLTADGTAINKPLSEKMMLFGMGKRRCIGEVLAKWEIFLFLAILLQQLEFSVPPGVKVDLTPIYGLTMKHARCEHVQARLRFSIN
Kind of data set: Inhibition of CYP1A2 (unknown origin) at 10 uM relative to control. It counts as ADME. The essentials: (§1)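 CYP1A2, 2C9, 2C19, 2D6 and 3A4 inhibition measured at 10 µM test compound in duplicate; percent inhibition reported.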

The target of data set [2] is T2, Serine/threonine-protein kinase Chk1 (Homo sapiens) (UniProt O14757).
T2 sequence (whole entry): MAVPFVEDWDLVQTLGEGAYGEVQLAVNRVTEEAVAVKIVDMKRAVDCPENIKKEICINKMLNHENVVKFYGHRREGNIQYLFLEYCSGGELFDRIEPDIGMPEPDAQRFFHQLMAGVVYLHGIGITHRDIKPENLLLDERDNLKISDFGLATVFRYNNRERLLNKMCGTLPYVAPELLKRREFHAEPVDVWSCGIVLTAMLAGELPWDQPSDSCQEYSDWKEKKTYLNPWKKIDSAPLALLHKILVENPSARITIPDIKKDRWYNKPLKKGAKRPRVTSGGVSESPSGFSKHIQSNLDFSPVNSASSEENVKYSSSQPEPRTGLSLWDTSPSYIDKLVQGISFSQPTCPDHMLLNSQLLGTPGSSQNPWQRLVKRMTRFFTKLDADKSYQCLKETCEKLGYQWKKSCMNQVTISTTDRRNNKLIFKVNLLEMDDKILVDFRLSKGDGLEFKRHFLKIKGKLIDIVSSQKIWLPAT
Kind of data set: Inhibition of recombinant human N-terminal GST/HIS6-tagged CHK1 (M1 to T476 residues) expressed in baculovirus infected Sf9 insect cells at 1 uM using S6 peptide as substrate by fliter binding assay relative to control. The method in brief:
(§2)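 Kinase panel of 24 enzymes, each tested at 1 µM; percent inhibition reported as the average of two independent data points.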

The target of data set [3] is Platelet-derived growth factor receptor alpha (Homo sapiens) (UniProt P16234). Kind of data set: Inhibition of recombinant human N-terminal GST/His6-tagged PDGFRalpha (Q551 to L1089 residues) expressed in Sf9 insect cells at 1 uM using TRK-C-derived peptide as substrate by filter binding method relative to control. The essentials:
(§3)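 Single-point screen at 1 µM in a 24-kinase panel run externally; each value is the average of two independent data points. The detailed assay conditions are given only on the provider's site.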

Data set [4] addresses T3, 3-phosphoinositide-dependent protein kinase 1 (Homo sapiens) (UniProt O15530).
T3 sequence (whole entry): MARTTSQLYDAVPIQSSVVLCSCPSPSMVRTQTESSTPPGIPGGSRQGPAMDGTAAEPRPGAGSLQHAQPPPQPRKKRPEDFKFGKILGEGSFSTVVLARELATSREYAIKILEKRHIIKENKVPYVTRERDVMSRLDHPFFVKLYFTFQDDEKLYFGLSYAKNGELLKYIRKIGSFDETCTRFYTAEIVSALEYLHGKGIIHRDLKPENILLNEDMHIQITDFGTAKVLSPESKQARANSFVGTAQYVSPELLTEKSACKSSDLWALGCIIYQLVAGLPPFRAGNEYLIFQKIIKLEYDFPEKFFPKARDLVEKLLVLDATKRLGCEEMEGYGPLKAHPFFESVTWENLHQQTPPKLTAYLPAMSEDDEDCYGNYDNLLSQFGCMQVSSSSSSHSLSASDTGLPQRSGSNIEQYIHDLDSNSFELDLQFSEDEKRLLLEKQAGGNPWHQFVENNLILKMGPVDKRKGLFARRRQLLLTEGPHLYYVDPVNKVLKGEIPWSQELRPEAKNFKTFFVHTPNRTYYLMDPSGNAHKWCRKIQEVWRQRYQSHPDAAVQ
Kind of data set: Inhibition of recombinant human N-terminal His6-tagged PDK1 (M1 to M460 residues) expressed in Sf9 insect cells at 1 uM using LRRWSLG as substrate by filter binding method relative to control. The method in brief:
as §3

Data set [5] has as its target CYP3A4 (Homo sapiens, UniProt P08684). Kind of data set: Inhibition of CYP3A4 (unknown origin) at 10 uM relative to control. The format is ADME. The method in brief:
as §1

In data set [6] the target is Voltage-gated inwardly rectifying potassium channel KCNH2 (Homo sapiens, UniProt Q12809). Kind of data set: Inhibition of human ERG by Tracer Red dye based fluorescence polarization assay. The method in brief:
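hERG binding measured with Predictor hERG kit per kit instructions, read by fluorescence polarization.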

For data set [7], the target named is Serine/threonine-protein kinase PAK 1 (Homo sapiens) (UniProt Q13153). Kind of data set: Inhibition of recombinant human N-terminal GST/His6-tagged PAK1 (M1 to H545 residues) expressed in Sf9 insect cells at 1 uM using tetra(LRRWSLG) as substrate by filter binding method relative to control. The essentials: as §3
Chain of Serine/threonine-protein kinase PAK 1 (Homo sapiens) (Q13153 whole entry, the tested form may be a part): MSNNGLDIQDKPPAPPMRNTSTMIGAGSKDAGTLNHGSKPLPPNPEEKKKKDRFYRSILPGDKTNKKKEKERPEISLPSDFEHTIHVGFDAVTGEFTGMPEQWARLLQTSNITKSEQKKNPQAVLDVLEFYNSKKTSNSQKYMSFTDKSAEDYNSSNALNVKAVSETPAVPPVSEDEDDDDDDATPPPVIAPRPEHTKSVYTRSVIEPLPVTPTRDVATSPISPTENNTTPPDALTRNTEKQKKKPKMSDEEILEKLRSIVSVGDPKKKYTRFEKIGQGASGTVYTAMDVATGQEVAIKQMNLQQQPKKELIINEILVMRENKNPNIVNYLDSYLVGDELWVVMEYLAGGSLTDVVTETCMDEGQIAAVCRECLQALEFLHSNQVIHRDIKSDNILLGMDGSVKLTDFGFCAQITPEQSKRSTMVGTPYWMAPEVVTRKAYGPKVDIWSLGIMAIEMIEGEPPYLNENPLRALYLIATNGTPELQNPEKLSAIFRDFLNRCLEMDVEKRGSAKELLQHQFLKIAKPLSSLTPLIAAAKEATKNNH
In data set [8] the target is PI3-kinase p110-delta/p85-alpha (Homo sapiens, UniProt O00329). Kind of data set: Inhibition of recombinant human full-length N-terminal His6-tagged p110delta/human full-length p85alpha expressed in baculovirus infected Sf21 insect cells using PIP2 as substrate by HTRF assay. The conditions noted are these: read-out: Ki(app). Background: TR-FRET usually uses a lanthanide donor and a delayed reading to cut background.

Data set [9] addresses RAC-beta serine/threonine-protein kinase (Homo sapiens) (UniProt P31751). Kind of data set: Inhibition of human AKT2 at 1 uM by filter binding assay relative to control. The method in brief:
as §2

Data set [10] addresses Focal adhesion kinase 1 (Homo sapiens) (UniProt Q05397). Kind of data set: Inhibition of human FAK at 1 uM relative to control. The essentials:
as §2

The target in data set [11] is CYP2C19 (Homo sapiens, UniProt P33261). Kind of data set: Inhibition of CYP2C19 (unknown origin) at 10 uM relative to control. It counts as ADME. The essentials: as §1
Chain of CYP2C19 (P33261 whole entry, the tested form may be a part): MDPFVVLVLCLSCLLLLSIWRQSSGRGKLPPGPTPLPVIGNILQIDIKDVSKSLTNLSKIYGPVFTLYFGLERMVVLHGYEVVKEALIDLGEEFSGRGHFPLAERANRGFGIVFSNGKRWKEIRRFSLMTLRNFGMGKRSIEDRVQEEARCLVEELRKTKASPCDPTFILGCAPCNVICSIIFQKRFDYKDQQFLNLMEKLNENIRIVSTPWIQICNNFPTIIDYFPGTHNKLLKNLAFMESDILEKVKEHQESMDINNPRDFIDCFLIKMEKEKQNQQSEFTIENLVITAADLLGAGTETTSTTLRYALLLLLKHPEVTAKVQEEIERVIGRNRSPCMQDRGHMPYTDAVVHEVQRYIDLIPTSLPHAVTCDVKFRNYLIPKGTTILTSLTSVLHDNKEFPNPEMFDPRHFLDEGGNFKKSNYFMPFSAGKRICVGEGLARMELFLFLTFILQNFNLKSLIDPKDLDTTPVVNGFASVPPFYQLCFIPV
Data set [12] deals with CDK8/Cyclin C (Homo sapiens) (UniProt P49336+P24863). Kind of data set: Inhibition of recombinant human N-terminal GST/HIS6-tagged CDK8 (M1 to Y463 residues)/human N-terminal His6-tagged Cyclin C (M1 to S283 residues) expressed in Sf9 insect cells at 1 uM using RBER-IRStide as substrate by fliter binding assay relative to control. The method in brief: as §2
Data set [13] deals with Fibroblast growth factor receptor 1 (Homo sapiens) (UniProt P11362). Kind of data set: Inhibition of recombinant human N-terminal GST/His6-tagged FGFR1 (G400 to R820 residues) expressed in Sf9 insect cells at 1 uM using poly(Glu,Tyr)4:1 as substrate by filter binding method relative to control. The essentials: as §2
Chain of Fibroblast growth factor receptor 1 (Homo sapiens) (P11362 22-822 limits assumed): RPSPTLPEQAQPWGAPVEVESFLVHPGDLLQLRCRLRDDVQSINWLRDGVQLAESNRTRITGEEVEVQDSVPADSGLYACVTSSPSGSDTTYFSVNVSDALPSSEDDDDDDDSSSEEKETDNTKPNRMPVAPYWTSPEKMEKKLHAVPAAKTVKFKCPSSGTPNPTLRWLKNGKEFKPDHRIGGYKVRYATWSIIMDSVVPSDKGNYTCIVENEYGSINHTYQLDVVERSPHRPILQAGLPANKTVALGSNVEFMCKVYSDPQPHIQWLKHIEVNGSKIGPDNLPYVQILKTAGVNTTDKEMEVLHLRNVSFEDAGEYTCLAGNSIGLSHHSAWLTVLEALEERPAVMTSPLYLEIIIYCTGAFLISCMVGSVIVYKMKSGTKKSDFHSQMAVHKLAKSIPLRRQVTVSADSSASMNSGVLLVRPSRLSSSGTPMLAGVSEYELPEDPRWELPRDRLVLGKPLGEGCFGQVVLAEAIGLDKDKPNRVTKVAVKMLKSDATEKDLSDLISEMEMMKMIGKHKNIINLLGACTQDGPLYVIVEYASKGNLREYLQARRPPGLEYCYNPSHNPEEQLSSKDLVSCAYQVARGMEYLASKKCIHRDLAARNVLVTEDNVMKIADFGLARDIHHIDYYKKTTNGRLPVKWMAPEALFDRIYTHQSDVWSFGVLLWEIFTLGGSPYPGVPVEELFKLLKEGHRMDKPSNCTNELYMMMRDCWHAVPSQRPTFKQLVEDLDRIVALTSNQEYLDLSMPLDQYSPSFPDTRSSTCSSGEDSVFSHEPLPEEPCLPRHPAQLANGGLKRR

Chain of RAC-beta serine/threonine-protein kinase (Homo sapiens) (P31751 whole entry): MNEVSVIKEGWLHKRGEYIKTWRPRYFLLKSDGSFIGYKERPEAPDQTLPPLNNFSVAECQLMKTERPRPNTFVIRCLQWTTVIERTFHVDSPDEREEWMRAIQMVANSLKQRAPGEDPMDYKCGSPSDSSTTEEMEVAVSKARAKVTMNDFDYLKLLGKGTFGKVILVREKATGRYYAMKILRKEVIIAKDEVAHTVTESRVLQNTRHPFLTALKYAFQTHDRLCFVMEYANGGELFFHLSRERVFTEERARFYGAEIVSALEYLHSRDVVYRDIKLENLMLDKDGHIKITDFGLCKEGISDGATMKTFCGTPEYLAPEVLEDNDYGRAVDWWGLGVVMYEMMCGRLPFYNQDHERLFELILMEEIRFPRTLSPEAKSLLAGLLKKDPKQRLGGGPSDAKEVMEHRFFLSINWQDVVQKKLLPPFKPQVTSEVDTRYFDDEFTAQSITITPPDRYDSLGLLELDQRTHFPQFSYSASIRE
Chain of Focal adhesion kinase 1 (Homo sapiens) (Q05397 2-1052 limits assumed): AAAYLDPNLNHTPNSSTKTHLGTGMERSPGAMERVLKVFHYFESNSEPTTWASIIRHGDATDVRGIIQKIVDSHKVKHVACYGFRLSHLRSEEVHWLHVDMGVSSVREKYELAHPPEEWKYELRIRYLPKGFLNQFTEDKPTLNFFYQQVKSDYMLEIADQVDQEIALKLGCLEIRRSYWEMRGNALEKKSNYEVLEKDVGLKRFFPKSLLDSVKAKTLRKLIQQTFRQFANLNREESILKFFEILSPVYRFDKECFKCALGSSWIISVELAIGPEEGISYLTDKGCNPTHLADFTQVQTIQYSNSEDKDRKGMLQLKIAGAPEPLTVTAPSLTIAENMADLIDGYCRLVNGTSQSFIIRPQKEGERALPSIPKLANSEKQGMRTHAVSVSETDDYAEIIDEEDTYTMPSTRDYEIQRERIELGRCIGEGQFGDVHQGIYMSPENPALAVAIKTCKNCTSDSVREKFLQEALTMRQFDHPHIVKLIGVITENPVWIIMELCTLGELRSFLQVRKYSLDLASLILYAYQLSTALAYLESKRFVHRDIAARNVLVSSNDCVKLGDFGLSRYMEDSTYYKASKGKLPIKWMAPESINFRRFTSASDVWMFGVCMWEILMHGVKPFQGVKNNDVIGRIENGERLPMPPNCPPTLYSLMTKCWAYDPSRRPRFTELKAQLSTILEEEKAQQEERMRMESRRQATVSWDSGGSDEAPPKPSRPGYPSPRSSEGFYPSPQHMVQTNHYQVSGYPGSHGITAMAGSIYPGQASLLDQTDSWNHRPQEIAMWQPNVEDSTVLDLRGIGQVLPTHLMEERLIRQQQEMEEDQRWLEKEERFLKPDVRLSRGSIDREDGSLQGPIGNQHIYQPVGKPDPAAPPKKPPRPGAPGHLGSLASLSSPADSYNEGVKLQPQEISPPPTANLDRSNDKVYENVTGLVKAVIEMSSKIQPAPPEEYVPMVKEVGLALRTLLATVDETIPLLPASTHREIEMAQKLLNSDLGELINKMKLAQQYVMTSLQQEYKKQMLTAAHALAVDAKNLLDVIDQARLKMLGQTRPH
Chain of CYP3A4 (P08684 whole entry): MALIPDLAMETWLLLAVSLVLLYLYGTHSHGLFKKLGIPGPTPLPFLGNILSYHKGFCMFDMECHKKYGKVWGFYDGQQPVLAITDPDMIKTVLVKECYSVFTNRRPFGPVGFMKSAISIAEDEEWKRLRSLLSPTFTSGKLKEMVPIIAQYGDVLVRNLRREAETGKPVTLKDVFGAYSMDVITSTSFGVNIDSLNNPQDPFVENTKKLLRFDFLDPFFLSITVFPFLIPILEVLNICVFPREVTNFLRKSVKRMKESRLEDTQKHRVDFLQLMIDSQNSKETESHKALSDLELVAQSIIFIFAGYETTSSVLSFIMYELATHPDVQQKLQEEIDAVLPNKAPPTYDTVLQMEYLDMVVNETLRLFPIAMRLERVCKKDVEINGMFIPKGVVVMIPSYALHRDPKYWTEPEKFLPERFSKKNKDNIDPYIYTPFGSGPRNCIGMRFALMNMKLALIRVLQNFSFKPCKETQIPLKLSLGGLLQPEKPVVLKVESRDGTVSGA
Chain of Voltage-gated inwardly rectifying potassium channel KCNH2 (Q12809 whole entry): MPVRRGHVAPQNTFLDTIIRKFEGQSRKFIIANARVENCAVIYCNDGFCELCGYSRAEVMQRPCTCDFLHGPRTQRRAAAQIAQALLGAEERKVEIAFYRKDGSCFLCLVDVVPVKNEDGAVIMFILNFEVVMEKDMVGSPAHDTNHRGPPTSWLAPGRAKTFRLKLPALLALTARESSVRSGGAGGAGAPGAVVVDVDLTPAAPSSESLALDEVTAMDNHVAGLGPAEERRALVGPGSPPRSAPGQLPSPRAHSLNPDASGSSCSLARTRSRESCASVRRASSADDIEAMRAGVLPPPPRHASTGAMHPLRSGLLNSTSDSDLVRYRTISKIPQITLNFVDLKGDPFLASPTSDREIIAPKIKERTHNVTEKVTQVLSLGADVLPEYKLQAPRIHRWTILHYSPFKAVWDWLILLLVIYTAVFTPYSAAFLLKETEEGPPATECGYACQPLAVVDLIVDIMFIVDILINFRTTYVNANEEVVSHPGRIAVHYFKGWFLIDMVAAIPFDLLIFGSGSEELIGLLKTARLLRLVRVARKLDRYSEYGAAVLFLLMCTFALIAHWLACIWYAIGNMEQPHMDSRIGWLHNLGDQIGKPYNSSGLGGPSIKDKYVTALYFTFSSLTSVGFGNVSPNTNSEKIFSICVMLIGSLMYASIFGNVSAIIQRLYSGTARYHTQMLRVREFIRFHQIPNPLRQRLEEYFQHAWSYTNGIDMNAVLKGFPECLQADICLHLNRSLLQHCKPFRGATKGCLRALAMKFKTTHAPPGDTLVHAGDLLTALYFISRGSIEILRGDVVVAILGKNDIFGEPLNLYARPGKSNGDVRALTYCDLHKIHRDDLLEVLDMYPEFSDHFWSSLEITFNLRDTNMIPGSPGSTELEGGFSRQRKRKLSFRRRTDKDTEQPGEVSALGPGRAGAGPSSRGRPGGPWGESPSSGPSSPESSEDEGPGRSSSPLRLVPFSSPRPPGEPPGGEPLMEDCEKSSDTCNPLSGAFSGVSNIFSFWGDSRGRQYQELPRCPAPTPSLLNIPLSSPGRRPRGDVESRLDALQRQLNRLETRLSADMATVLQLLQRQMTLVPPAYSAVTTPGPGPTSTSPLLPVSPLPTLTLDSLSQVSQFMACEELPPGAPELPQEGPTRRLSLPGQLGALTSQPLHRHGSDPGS

As a reminder, the inhibition is how much of the control response was suppressed. Broadly, the IC50 is the point on the concentration scale where inhibition reaches its midpoint. High values mean weaker potency, low ones greater potency. `CS(=O)(=O)N1CCN(Cc2cn3nc(-c4cnc(N)nc4)nc(N4CCOCC4)c3n2)CC1`: the inhibition at 10 µM in [1], in data set [5] and in data set [11] was < 25% in each case. For the same molecule, the inhibition in data set [2], in [3], in [4], in data set [7], in [9] and in [10] was < 25% each time. Further, the inhibition in data set [12] and in data set [13] was < 25% throughout. Further, the IC50 in [6] is > 30000 nM. The Ki in [8] was found to be 17.9 nM.

`CS(=O)(=O)N1CCN(Cc2cc3c(N4CCOCC4)nc(-c4cnc(N)nc4)cn3n2)CC1`: the inhibition at 10 µM in data set [1], in data set [5] and in data set [11] was < 25% throughout. In addition, the inhibition in data set [2], in [3], in data set [4], in data set [7], in data set [9] and in data set [10] was < 25% throughout. The inhibition in data set [12] and in data set [13] was < 25% in each case. The IC50 in data set [6] was > 30000 nM. In [8], the Ki was 7.1 nM.

In the case of `CS(=O)(=O)N1CCN(Cc2nc3c(N4CCOCC4)nc(-c4cnc(N)nc4)c(Cl)n3n2)CC1`, the inhibition at 10 µM in [1], in data set [5] and in [11] was < 25% in each case. The inhibition in data set [2], in [3], in data set [4], in data set [7], in data set [9] and in data set [10] was < 25% each time. Moreover, the inhibition in [12] and in data set [13] was < 25% each time. For the same molecule, in data set [6], the IC50 is > 30000 nM. The Ki in data set [8] was 3.4 nM.

As for `CS(=O)(=O)N1CCN(Cc2nc3c(N4CCOCC4)nc(-c4cnc(N)nc4)cn3n2)CC1`, the inhibition at 10 µM in [1], in data set [5] and in data set [11] was < 25% throughout. For the same molecule, the inhibition in data set [2], in data set [3], in [4], in data set [7], in data set [9] and in [10] was < 25% each time. The inhibition in data set [12] and in [13] was < 25% throughout. In data set [6], the IC50 was > 30000 nM. In addition, in [8], the Ki worked out at 6.3 nM.
